How the values were obtained:
Homo sapiens [1] = experiment: Half life in HIV-1 infected patient assessed as beta-D-dioxolane guanosine level at 500 mg, po bid on day 10 coadministered with 200 mg, po bid zidovudine by LC-MS/MS analysis; assay type: ADME, organism-based; details: in vivo
Method in brief: (§1)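 Untreated Hispanic HIV-1-infected adults (viral load ≥5,000 copies/ml, CD4 ≥200 cells/mm3). Blood was drawn into DCF-containing EDTA tubes on day 1 (0–12 h) and on day 10 (0–48 h post last dose), then stored at −80°C. Plasma was methanol-extracted with an internal standard and run by LC-MS/MS (2–3,000 ng/ml AMDX/DXG; 2–5,000 ng/ml ZDV). Noncompartmental analysis assumed extravascular input; τ = 12 h; geometric means reported; accumulation was taken as AUCτ day 10/day 1.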

Homo sapiens [2] = experiment: Tmax in HIV-1 infected patient assessed as beta-D-dioxolane guanosine level at 500 mg, po bid on day 10 by LC-MS/MS analysis; assay type: ADME, organism-based; details: in vivo
Method in brief: (§2)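 Treatment-naive Hispanic HIV-1-infected adults (≥5,000 RNA copies/ml, CD4 ≥200 cells/mm3). Blood drawn after first dose on day 1 (0–12 h) and after last dose on day 10 (0–48 h) into DCF-containing EDTA tubes to block ex vivo deamination, centrifuged, plasma stored −80°C. Methanol extraction with internal standard, LC-MS/MS (linear 2–3,000 ng ml−1 for AMDX and DXG). Noncompartmental analysis assuming extravascular input; geometric means reported.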

Homo sapiens [3] = experiment: Cmax in HIV-1 infected patient assessed as beta-D-dioxolane guanosine level at 500 mg, po bid on day 10 by LC-MS/MS analysis; assay type: ADME, organism-based; set-up: dose 500 mg, route oral; details: in vivo; method in brief: as §1
Homo sapiens [4] = experiment: AUC (0 to 12 hrs) in HIV-1 infected patient assessed as beta-D-dioxolane guanosine level at 500 mg, po bid on day 10 coadministered with 300 mg, po bid zidovudine by LC-MS/MS analysis; assay type: ADME, organism-based, Plasma; set-up: time < 12 hr, dose 500 mg, route oral; details: in vivo; method in brief: as §1
[5] = Drug level in HIV-1 infected patient urine assessed as beta-D-dioxolane guanosine level at 500 mg, po bid on day 10 by LC-MS/MS analysis; assay type: ADME, organism-based; details: human, in vivo
Method in brief: (§3)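 At steady state (day 10), urine collected over one 12-h dose interval was analyzed by LC-MS/MS for AMDX, DXG, ZDV and ZDV-5′-O-glucuronide. Samples were diluted 100-fold, and the assay was linear from 1 to 500 μg/ml. Results are expressed as percentage of the dose recovered as each analyte (geometric means). Subjects were untreated HIV-1-infected adults.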

Homo sapiens [6] = experiment: Cmax in HIV-1 infected patient assessed as beta-D-dioxolane guanosine level at 500 mg, po bid on day 1 by LC-MS/MS analysis; assay type: ADME, organism-based; set-up: dose 500 mg, route oral; details: in vivo; method in brief: as §1
Homo sapiens [7] = experiment: Half life in HIV-1 infected patient assessed as beta-D-dioxolane guanosine level at 500 mg, po bid on day 1 by LC-MS/MS analysis; assay type: ADME, organism-based; details: in vivo; method in brief: as §1
Homo sapiens [8] = experiment: Half life in HIV-1 infected patient assessed as beta-D-dioxolane guanosine level at 500 mg, po bid on day 10 coadministered with 300 mg, po bid zidovudine by LC-MS/MS analysis; assay type: ADME, organism-based; details: in vivo; method in brief: as §1
Homo sapiens [9] = experiment: Cmax in HIV-1 infected patient assessed as beta-D-dioxolane guanosine level at 500 mg, po bid on day 10 coadministered with 200 mg, po bid zidovudine by LC-MS/MS analysis; assay type: ADME, organism-based; set-up: dose 500 mg, route oral; details: in vivo; method in brief: as §1
Homo sapiens [10] = experiment: AUC (0 to 12 hrs) in HIV-1 infected patient assessed as beta-D-dioxolane guanosine level at 500 mg, po bid on day 10 by LC-MS/MS analysis; assay type: ADME, organism-based, Plasma; set-up: dose 500 mg, time < 12 hr, route oral; details: in vivo; method in brief: as §1
Homo sapiens [11] = experiment: Tmax in HIV-1 infected patient assessed as beta-D-dioxolane guanosine level at 500 mg, po bid on day 10 coadministered with 300 mg, po bid zidovudine by LC-MS/MS analysis; assay type: ADME, organism-based; details: in vivo; method in brief: as §2
Homo sapiens [12] = experiment: AUC (0 to 12 hrs) in HIV-1 infected patient assessed as beta-D-dioxolane guanosine level at 500 mg, po bid on day 10 coadministered with 200 mg, po bid zidovudine by LC-MS/MS analysis; assay type: ADME, organism-based, Plasma; set-up: time < 12 hr, dose 500 mg, route oral; details: in vivo; method in brief: as §1
Homo sapiens [13] = experiment: Tmax in HIV-1 infected patient assessed as beta-D-dioxolane guanosine level at 500 mg, po bid on day 10 coadministered with 200 mg, po bid zidovudine by LC-MS/MS analysis; assay type: ADME, organism-based; details: in vivo; method in brief: as §2
Homo sapiens [14] = experiment: (§4) Ratio of AUC (0 to 12 hrs) in HIV-1 infected patient assessed as beta-D-dioxolane guanosine level at 500 mg, po bid on day 10 coadministered with 300 mg, po bid zidovudine to AUC (0 to 12 hrs) in HIV-1 infected patient assessed as beta-D-dioxolane guanosine level at 500 mg, po bid on day 1 coadministered with 300 mg, po bid zidovudine; assay type: ADME, organism-based; details: in vivo; method in brief: as §1
Homo sapiens [15] = experiment: Apparent oral clearance in HIV-1 infected patient assessed as beta-D-dioxolane guanosine level at 500 mg, po bid on day 10 coadministered with 300 mg, po bid zidovudine by LC-MS/MS analysis; assay type: ADME, organism-based; details: in vivo; method in brief: as §1
Homo sapiens [16] = experiment: as §4, with “200” for “300”; assay type: ADME, organism-based; details: in vivo; method in brief: as §1
Homo sapiens [17] = experiment: Cmax in HIV-1 infected patient assessed as beta-D-dioxolane guanosine level at 500 mg, po bid on day 10 coadministered with 300 mg, po bid zidovudine by LC-MS/MS analysis; assay type: ADME, organism-based; set-up: dose 500 mg, route oral; details: in vivo; method in brief: as §1
Homo sapiens [18] = experiment: Half life in HIV-1 infected patient assessed as beta-D-dioxolane guanosine level at 500 mg, po bid on day 10 by LC-MS/MS analysis; assay type: ADME, organism-based; details: in vivo; method in brief: as §1
Homo sapiens [19] = experiment: Apparent oral clearance in HIV-1 infected patient assessed as beta-D-dioxolane guanosine level at 500 mg, po bid on day 10 coadministered with 200 mg, po bid zidovudine by LC-MS/MS analysis; assay type: ADME, organism-based; details: in vivo; method in brief: as §1
[20] = Drug level in HIV-1 infected patient urine assessed as beta-D-dioxolane guanosine level at 500 mg, po bid on day 10 coadministered with 200 mg, po bid zidovudine by LC-MS/MS analysis; assay type: ADME, organism-based; details: human, in vivo; method in brief: as §3
Homo sapiens [21] = experiment: Apparent oral clearance in HIV-1 infected patient assessed as beta-D-dioxolane guanosine level at 500 mg, po bid on day 10 by LC-MS/MS analysis; assay type: ADME, organism-based; details: in vivo; method in brief: as §1
Homo sapiens [22] = experiment: Ratio of AUC (0 to 12 hrs) in HIV-1 infected patient assessed as beta-D-dioxolane guanosine level at 500 mg, po bid on day 10 to AUC (0 to 12 hrs) in HIV-1 infected patient assessed as beta-D-dioxolane guanosine level at 500 mg, po bid on day 1; assay type: ADME, organism-based; details: in vivo; method in brief: as §1
[23] = Drug level in HIV-1 infected patient urine assessed as beta-D-dioxolane guanosine level at 500 mg, po bid on day 10 coadministered with 300 mg, po bid zidovudine by LC-MS/MS analysis; assay type: ADME, organism-based; details: human, in vivo; method in brief: as §3

- t1/2 (Homo sapiens [1]): 14.7 h
- Tmax (Homo sapiens [2]): 1.3 h
- Cmax (Homo sapiens [3]): 1545 ng/mL
- AUC (Homo sapiens [4]): 7658 ng·h/mL
- Drug uptake [5]: 25.3%
- Cmax (Homo sapiens [6]): 1272 ng/mL
- t1/2 (Homo sapiens [7]): 2.5 h
- t1/2 (Homo sapiens [8]): 14.8 h
- Cmax (Homo sapiens [9]): 1315 ng/mL
- AUC (Homo sapiens [10]): 6834 ng·h/mL
- Tmax (Homo sapiens [11]): 1.8 h
- AUC (Homo sapiens [12]): 6225 ng·h/mL
- Tmax (Homo sapiens [13]): 1.5 h
- Ratio AUC (Homo sapiens [14]): 1.19
- CL/F (Homo sapiens [15]): 15.2 mL/min/kg
- Ratio AUC (Homo sapiens [16]): 0.91
- Cmax (Homo sapiens [17]): 1908 ng/mL
- t1/2 (Homo sapiens [18]): 17.6 h
- CL/F (Homo sapiens [19]): 15.8 mL/min/kg
- Drug uptake [20]: 26.2%
- CL/F (Homo sapiens [21]): 14.7 mL/min/kg
- Ratio AUC (Homo sapiens [22]): 1.18
- Drug uptake [23]: 27.7%
Compound: Nc1nc2c(ncn2[C@H]2CO[C@@H](CO)O2)c(=O)[nH]1

— ChEMBL document CHEMBL1671679, “Lack of pharmacokinetic interaction between amdoxovir and reduced- and standard-dose zidovudine in HIV-1-infected individuals” (Antimicrob Agents Chemother, 2010)
